We go through three sequences from PMC4779681 (Journal of immunology (Baltimore, Md. : 1950), 2016).

The test system of assay [1] is OT-I T cells. The assay can be described thus: OT-I primary effector and memory populations after LM-OVA APL infection. Type of assay: in vivo, mouse. The settings on record: for Memory OT-I cells (frequency/number) in pooled secondary lymphoid organs: LM-N4 OVA or LM-V4 OVA infection, week 4-5 post infection, Thy1.1 enrichment; for CD45RB^hi frequency, primary effectors: OT-I in blood, day 7 post LM infection; for CD45RB^hi frequency, memory cells: OT-I in secondary lymphoid tissue, 4 weeks post LM infection; for IL-2 expression by primary effectors: day 7 primary effectors; for Memory phenotype markers CD44, CD127, CD69, Granzyme B: memory OT-I cells primed by LM-OVA APL. In outline: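 OT-I donor cells (1.0 × 10⁴, Thy1.1⁺, in PBS) given i.v. to CD45.1⁺ male hosts; 10⁴ CFU LM-OVA APL i.p. 24 h later. Day 7: blood with RBC lysis, gated CD8⁺CD44^hiThy1.1⁺. Week 4 (day 28–35): spleen plus pooled LNs, anti-Thy1.1 PE/anti-PE bead enrichment. Cytokines by intracellular staining after 5 h at 37 C with 1 μM N4 OVA peptide plus GolgiPlug. Counts by counting beads.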

Assay [2] deals with OT-I T cells. The assay is described as follows: Secondary effectors after N4 OVA peptide footpad rechallenge. The conditions noted are these: for CD45RB^hi frequency, secondary effectors: N4 OVA peptide 10 μg per hind foot pad, draining popliteal LN, 5 days later; for CD62L^lo frequency, CD45RB^lo vs CD45RB^hi fraction: CD45RB^lo vs respective CD45RB^hi population. Type of assay: in vivo, mouse.

The subject of assay [3] is OT-I T cells. The assay can be described thus: In vitro OVA APL OT-I stimulation. Type of assay: cell-based, mouse. The settings on record: for hnRNPLL expression: OT-I cells primed with peptide 3 days in vitro (0.1 μM).
Assay [4] deals with OT-I T cells. The assay can be described thus: Sorted Q4 OVA primed OT-I cells transferred and rechallenged with N4 OVA peptide. It is filed as in vivo, mouse. The settings on record: N4 OVA peptide rechallenge in naïve congenic hosts, day 5, p=0.0012. In outline:
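OT-I splenocytes (3×10⁶) were primed for 3 days with 0.1 μM Q4 OVA peptide, 0.1 μg/mL anti-CD28 and 10 ng/mL IL-2. Dead cells were removed, then cells were cultured overnight in 10 ng/mL IL-15. Live CD8⁺CD44^hiThy1.1⁺ cells were sorted into CD45RB^hi/lo, transferred to naïve congenic hosts and rechallenged with N4 OVA peptide. CD45RB was assessed 5 days later; 2–3 independent experiments.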

For assay [5], the system named is OT-I T cells. It is filed as in vivo, mouse. The conditions noted are these: vs N4 OVA primed. In short, it runs like this: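 Memory mice, OT-I-transferred and LM-infected, received full-thickness tail and ear skin grafts expressing N4 OVA on the dorsal thorax 5 weeks post infection. Draining LN OT-I cells were counted with counting beads on day 5 post graft. Fold expansion was taken from day 0 to day 5.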

In assay [6] the test system is OT-I T cells. The settings on record: between N4 and V4 OVA; cited from earlier work.

Take SIINFEKL [N4 OVA]: in the assay with OT-I T cells [1], the “Memory OT-I cells (frequency/number) in pooled secondary lymphoid organs” value is recorded as 8.0×10^4±3.3×10^4; the “CD45RB^hi frequency, primary effectors” value came to 48.9±2.2%; the “CD45RB^hi frequency, memory cells” value is reported as 54.7±6.76%; the “IL-2 expression by primary effectors” value is on record as “similarly low levels of IL-2”. Moreover, the “Memory phenotype markers CD44, CD127, CD69, Granzyme B” value in the assay on OT-I T cells [1] was “high levels of CD44 and CD127, and low levels of CD69 and Granzyme B”. The “CD45RB^hi frequency, secondary effectors” value with OT-I T cells [2] came out at 30.2±3.39%. For the same sequence, the “CD62L^lo frequency, CD45RB^lo vs CD45RB^hi fraction” value with OT-I T cells [2] (secondary effectors) is recorded as “greater frequency”. Moreover, the hnRNPLL expression entry with OT-I T cells [3] is listed as “increased”. Besides, the “Nur77 and CD69 expression, CD45RB^hi vs CD45RB^lo cells” value in the assay with OT-I T cells [3] (V4 OVA Tm cells restimulated 5 h with N4 OVA or OVA APL, 0.1 μM) is listed as “significantly greater in CD45RB^hi cells”.

SIIQFEKL [Q4 OVA]: the “Proliferation of sorted CD45RB^hi vs CD45RB^lo cells” value in the assay with OT-I T cells [4] is on record as “proliferated to a significantly greater number”.

As for SIIVFEKL [V4 OVA], the “Fold expansion of memory cells post graft” value in the assay with OT-I T cells [5] (day 0 to day 5 post N4 OVA skin graft) is “greater fold expansion”. Moreover, the “Number of OT-I cells recovered in draining lymph nodes” value in the assay with OT-I T cells [5] (day 5 post N4 OVA skin graft) is recorded as “fewer”. Further, the “Range in relative functional avidity” value in the assay with OT-I T cells [6] is 680 fold. Also, in the assay on OT-I T cells [1], the “Memory OT-I cells (frequency/number) in pooled secondary lymphoid organs” value is 1.3×10^3±5.3×10^2; the “CD45RB^hi frequency, primary effectors” value was 68.7±3.6%; the “CD45RB^hi frequency, memory cells” value worked out at 79.3±3.4%; the “IL-2 expression by primary effectors” value was “similarly low levels of IL-2”. The “Memory phenotype markers CD44, CD127, CD69, Granzyme B” value with OT-I T cells [1] is “high levels of CD44 and CD127, and low levels of CD69 and Granzyme B”. Further, the “Fold lower frequency of CD8^+ OT-I effectors in blood vs N4 OVA priming” value in the assay on OT-I T cells [1] (day 7 post LM infection (10^4 CFU i.p.), 10^4 OT-I transferred) is ~ 80 fold. Also, the “Fold lower frequency of memory OT-I cells vs N4 OVA priming” value with OT-I T cells [1] (secondary lymphoid organs, memory, LM infection) stood at 61 fold. Moreover, the “CD45RB^hi frequency, secondary effectors” value in the assay on OT-I T cells [2] amounted to 19.6±1.96%. For the same sequence, in the assay with OT-I T cells [2] (secondary effectors), the “PD-1 expression in CD45RB^lo fraction” value is “significantly upregulated” and the “CD62L^lo frequency, CD45RB^lo vs CD45RB^hi fraction” value is “greater frequency”. For the same sequence, the “IL-2Rβ (CD122) expression” value in the assay on OT-I T cells [2] (secondary effectors, CD45RB^lo vs CD45RB^hi) is “significantly lower”. For the same sequence, the “CD62L^lo frequency within CD45RB^lo population” value in the assay on OT-I T cells [2] (secondary effectors, V4 OVA vs N4 OVA primed CD45RB^lo) is “slightly smaller frequency”. Besides, the “IFN-γ^+ or TNF^+ frequency, CD45RB^lo vs CD45RB^hi” value in the assay on OT-I T cells [2] (secondary effectors, high affinity rechallenge) is given as “did not possess greater frequencies”. Besides, the “Loss of CD45RB^hi cells relative to resting memory” value with OT-I T cells [2] (secondary effectors, vs N4 OVA primed) was “significantly greater”. For the same sequence, in the assay with OT-I T cells [2] (vs CD45RB^hi cells and N4 OVA primed CD45RB^lo cells), the “IL-2Rα (CD25) expression, CD45RB^lo cells” value was “significantly higher levels”. The hnRNPLL expression result in the assay with OT-I T cells [3] is given as “not induced”.
